From PubChem
PTPN22 act = activators of human LYP (PTPN22) phosphatase | recombinant LYP, DiFMUP fluorescence; 0 = plate median, 100 = signal doubled | activation, % at 2 µM | 96,000 compounds, 0.11% hits | AID 697;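 active = activation at 2 µM above a set limit, the mean plus 5 SD, cut at about 37% in these data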
EphB4 ephrin blk = antagonists of human EphB4-ephrin-B2 interaction; P54760; 97,000 compounds, 0.15% hits; AID 720; EphB4 LBD / TNYL-RAW-Alexa532 peptide, fluorescence polarization; inhibition, % at 7 µM;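 active = inhibition above the screen-wide mean inhibition plus 3 SD, cut at about 15% in these data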
PTPN22 inh 2 = blocks human PTPN22 phosphatase activity; recombinant LYP catalytic domain, DiFMUP fluorescence; AID 640; Q9Y2R2; 96,000 compounds, 0.21% hits; inhibition, % at 2 µM;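 active = inhibition at 2 µM at or above a set limit, the screen mean plus 3 SD, cut at about 24% in these data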
Rev-RRE block = HIV Rev-RRE protein-RNA interaction inhibition; Rev peptide-RRE RNA binding, FRET; 97,000 compounds, 0.79% hits; inhibition, % at 8 µM;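 active = inhibition above the screen-wide mean plus 3 SD, cut at about 35% in these data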
Target sequence (P05866 whole entry, looked up): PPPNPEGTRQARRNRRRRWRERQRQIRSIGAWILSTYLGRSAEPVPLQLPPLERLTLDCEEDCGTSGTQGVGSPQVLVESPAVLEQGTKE
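Assay system: Rev peptide and RRE RNA, both fluorescently labelled; times: 5 min preincubation and 15 min binding, 25 °C; detection: FRET, ex 480 nm, em 540 and 671 nm; read-out basis: % inhibition from 671/540 nm acceptor-to-donor ratio, scaled between controls; benchmarks: DMSO low control, neomycin B high control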
Large screens that a line does not name were inactive; [ ] = dose if it differs, or a comment. Shown are actives, neighbours in structure and some others; about 1.3% of the full set was active somewhere.

CCOC(=O)Cn1c(-c2ccccc2)nc2ccccc2c1=O	none
O=C(O)/C(=C\c1ccco1)NC(=O)c1cccc2ccccc12	EphB4 ephrin blk 17
Cc1nc2ccc(S(=O)(=O)NCC(=O)NCc3ccc4c(c3)OCO4)cc2s1	PTPN22 inh 2 27
COc1ccc(-n2c(NC(=O)c3ccco3)c(C#N)c3nc4ccccc4nc32)cc1	Rev-RRE block 37
O=C1C2C3C=CC(C4CC34)C2C(=O)N1/N=C/c1ccc(-c2ccc(F)cc2[N+](=O)[O-])o1 (configuration not stated)	Rev-RRE block 42
C=CCSC1=C(C#N)C(c2ccc(C(C)C)cc2)CC(=O)N1 (configuration not stated)	none
CCC(=O)Oc1c(-c2ccccc2)c2nc3ccccc3nc2c2ccccc12	Rev-RRE block 112[fluorescence artefact?]
Cc1ccc(CSC2=Nc3ccccc3C3=NC(CC(=O)NCc4ccco4)C(=O)N23)cc1 (configuration not stated)	PTPN22 inh 2 24
CCC(C)(C)NC(=O)C(c1ccco1)N(C(=O)c1csnn1)c1cccc(F)c1 (configuration not stated)	EphB4 ephrin blk 17
CCOC(=O)C1=C(c2ccccc2)N2CCS(=O)(=O)N=C2S1	EphB4 ephrin blk 16
N=C1/C(=C\c2ccc(SCc3ccco3)o2)C(=O)N=C2SC=NN12	Rev-RRE block 59
O=C(CCC1N=C2c3ccccc3N=C(SCc3ccc(F)cc3)N2C1=O)NCc1ccco1 (configuration not stated)	EphB4 ephrin blk 16
O=C1c2ccccc2C(=O)N1CCCCN1CCN(CCCCN2C(=O)c3ccccc3C2=O)CC1	none
CCCn1c(N)c(C(=O)CSc2nnnn2-c2ccc(O)cc2)c(=O)n(C)c1=O	none
Cc1ccccc1C1C(C#N)=C2N=C(N)c3c(sc4c3CCCCC4)N2C2=C1C(=O)CCC2 (configuration not stated)	Rev-RRE block 66
Cc1cccc(-c2c3c(=O)n(C)c(=O)n(C)c3cn2C2CCCCC2)c1	none
CCC(C)N(C(=O)c1csnn1)C(C(=O)NCc1ccc(F)cc1)c1ccco1 (configuration not stated)	none
Nc1nnc(SCC(=O)Nc2ccc3c(c2)OCCO3)s1	none
Cc1ccc(NS(=O)(=O)c2cc(C(=O)NCc3ccccn3)ccc2Cl)cc1C	none
O=c1ccc2cc3c([nH]c4ccc(Br)cc43)oc-2c1O	Rev-RRE block 37
Cn1c(SCc2c(Cl)cccc2Cl)nnc1-c1cccs1	none
Cc1cc(=O)oc(C)c1C(=O)OCC(=O)c1ccc(Br)cc1	none
O=c1[nH]c2cc3c(cc2cc1C(c1nnnn1Cc1ccccc1)N1CCCCCC1)OCCO3 (configuration not stated)	Rev-RRE block 41
NC(=O)/C(=C/c1ccco1)NC(=O)/C=C/c1ccccc1	none
COC(=O)c1ccc(OCC(O)CN(CC(C)C)CC(C)C)cc1 (configuration not stated)	none
Cc1cc(=O)oc(C)c1C(=O)OCC(=O)c1ccc(Cl)cc1	EphB4 ephrin blk 16
COc1ccc(N=C2S/C(=C\c3ccc(N4CCOCC4)o3)C(=O)N2CCc2c[nH]c3ccccc23)cc1	Rev-RRE block 131[fluorescence artefact?]
O=C(CCC1N=C2c3ccccc3N=C(SCc3ccc(Cl)cc3)N2C1=O)NCc1ccco1 (configuration not stated)	none
CC1=NN2C(=N)/C(=C\c3ccc(SCc4ccccc4)o3)C(=O)N=C2S1	none
COc1ccccc1N1C(=O)c2cccc3c(C(=O)O)ccc(c23)C1=O	none
CCn1c(SCC(=O)NC(C)(C)C)nnc1-c1ccccn1	none
O=C1CC(=C2c3ccccc3-c3ccccc32)C(=O)N1CCCCN1CCN(c2ccccc2)CC1	PTPN22 inh 2 45
CC(=O)Nc1ccc(NC(=O)c2ccccc2CC[N+](=O)[O-])cc1	PTPN22 inh 2 42
Nc1nnc(SCC(=O)Nc2ccc(S(=O)(=O)N3CCOCC3)cc2)s1	PTPN22 inh 2 26
Clc1ccc(-c2cn3nc4c(nc3n2)CCCC4)cc1	Rev-RRE block 38
CCOC(=O)c1c(N)nn(C(=O)C(C)(C)C)c1-c1ccccc1	none
Cc1ccccc1N1C(=O)c2cccc3c(N(C)CCO)ccc(c23)C1=O	Rev-RRE block 125[fluorescence artefact?]
O=C1C2C3C=CC(C4CC34)C2C(=O)N1/N=C/c1ccc(-c2ccc(Cl)cc2[N+](=O)[O-])o1 (configuration not stated)	none
CCCCc1ccc(C2C(C#N)=C(N)SC(N)=C2C#N)s1	Rev-RRE block 66
CN(C)c1ccc(/C=C2\SC(=S)N(Nc3ncc(C(F)(F)F)cc3Cl)C2=O)cc1	Rev-RRE block 138[fluorescence artefact?]
